# Assay results of several laboratories.
# Protocols differ between the studies behind these lines.
# PLEKHA3: PLEKHA3 (Homo sapiens, UniProt Q9HB20)
# ADRA2C: Alpha-2C adrenergic receptor (ADRA2C, Homo sapiens, UniProt P18825)
# Fibroblast growth factor 14: Fibroblast growth factor 14 (Homo sapiens, UniProt Q92915)
Structure (SMILES),target,read-out,mode,method,measurement,value
CCOc1ccc(C(=O)CC(SCc2cccc(Br)c2)C(=O)O)cc1 (stereo not drawn),PLEKHA3,ligand displacement,,FP,Ki,6030 nM
Cc1cc(Oc2ncccc2CN2CCN(c3cccc(F)c3)CC2)ccc1-c1c(C)c(=O)[nH]c(=O)n1C,ADRA2C,ligand displacement,,radioligand,Ki,20 nM
O=C(O)c1cc(-c2ccc(-c3cc[nH]n3)cc2)c2ccc(-c3ccc(C(F)(F)F)cc3)cc2c1,ADRA2C,cell-free assay,,radioligand,Ki,6500 nM
Cc1cc(Oc2ncccc2CN2CCN(c3ccc([N+](=O)[O-])cc3C(F)(F)F)CC2)ccc1-c1c(C)c(=O)[nH]c(=O)n1C,ADRA2C,ligand displacement,,radioligand,Ki,401 nM
CC(C)=CC[C@@H](O)C1=CC(=O)c2c(O)ccc(O)c2C1=O,"Interleukin-6 (IL6, Homo sapiens, UniProt P05231)",binding,,BLI,Kd,910 nM
Cc1cc(Oc2ncccc2CN2CCN(c3ccc(Br)cc3)CC2)ccc1-c1c(C)c(=O)[nH]c(=O)n1C,ADRA2C,ligand displacement,,radioligand,Ki,76.1 nM
COc1ccc(C(=O)CC(SCc2ccc(Cl)cc2)C(=O)O)cc1 (stereo not drawn),PLEKHA3,ligand displacement,,FP,Ki,13200 nM
CC(=O)Nc1ccc(S(=O)(=O)N2CCN(CC(O)COc3ccc4ccccc4c3)CC2)cc1 (stereo not drawn),Fibroblast growth factor 14,binding,,SPR,Kd,8530 nM
CCOc1ccc(C(=O)CC(SCc2ccc(OC)cc2)C(=O)O)cc1 (stereo not drawn),PLEKHA3,ligand displacement,,FP,Ki,27000 nM
C[C@H](Cc1ccc(O)c(O)c1)[C@@H](C)Cc1ccc(O)c(O)c1,"pyrD (Pseudomonas aeruginosa, UniProt Q9HZF8)",binding,,ITC,Kd,7500 nM
CCOC(=O)c1cccc(NC(=O)Cn2cc(CO)c3ccccc32)c1,Fibroblast growth factor 14,binding,,SPR,Kd,293 nM
Cc1cc(Oc2ncccc2CN2CCN(c3cccc4ccccc34)CC2)ccc1-c1c(C)c(=O)[nH]c(=O)n1C,ADRA2C,ligand displacement,,radioligand,Ki,14.3 nM
c1coc(-c2n[nH]cc2-c2ccnc3ccccc23)c1,"Mitogen-activated protein kinase 14 (MAPK14, Homo sapiens, UniProt Q16539)",enzyme activity,inhibitor,ADP detection,IC50,1800 nM
O=c1cc(-c2ccc([N+](=O)[O-])cc2)[nH]c2c(-c3ccc(Cl)cc3)c(Cc3ccccc3)nn12,Fibroblast growth factor 14,binding,,SPR,Kd,940 nM
CCOc1ccc(C(=O)CC(SCc2ccc(Br)cc2)C(=O)O)cc1 (stereo not drawn),PLEKHA3,ligand displacement,,FP,Ki,18600 nM
